For 3 compounds, Activity, inhibition and IC50 results are on record in ChEMBL document CHEMBL1147710, “Synthesis of (2E)-3-{2-[(substituted benzyl)oxy]phenyl}acrylaldehydes as novel anti-inflammatory agents” (Bioorg Med Chem Lett, 2006).

The subject of assay [1] is Neutrophil. The assay is described as follows: Formation of PMA-induced superoxide in Sprague-Dawley rat neutrophil at 1 uM per 10^6 cells after 30 min. It counts as functional. An outline of the steps:
(§1)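 Superoxide generation by rat (Sprague Dawley) neutrophils stimulated with PMA at 3 nM. Test range 1–30 µM. Readout is superoxide formed in nmol/10⁶ cells/30 min, with percent inhibition versus control. N = 3.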

Assay [2] relates to Neutrophil. The assay is described as follows: Inhibition of fMLP-induced superoxide formation in Sprague-Dawley rat neutrophil at 3 uM. The assay is classed as functional. An outline of the steps: (§2)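 Rat (Sprague Dawley) neutrophils were stimulated with fMLP (0.3 µM) plus cytochalasin B (5 µg/mL). Superoxide formed was reported as nmol/10⁶ cells/30 min and percent inhibition versus control. IC50 was derived from the […] concentration series. N = 3.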

The test system of assay [3] is Neutrophil. Nature of the assay: Inhibition of fMLP-induced superoxide formation in Sprague-Dawley rat neutrophil at 10 uM. It counts as functional. An outline of the steps:
as §2

The subject of assay [4] is Neutrophil. The assay is described as follows: Formation of fMLP-induced superoxide in Sprague-Dawley rat neutrophil at 5 uM per 10^6 cells after 30 min. It counts as functional.
The subject of assay [5] is Neutrophil. The assay is described as follows: Inhibition of fMLP-induced superoxide formation in Sprague-Dawley rat neutrophil at 5 uM. The assay is classed as functional.
Assay [6] deals with Neutrophil. The assay is described as follows: Inhibition of PMA-induced superoxide formation in Sprague-Dawley rat neutrophil. The assay is classed as functional, cell-based. An outline of the steps: as §1
In assay [7] the test system is Neutrophil. Nature of the assay: Formation of fMLP-induced superoxide in Sprague-Dawley rat neutrophil at 10 uM per 10^6 cells after 30 min. The assay is classed as functional. An outline of the steps: as §2
The test system of assay [8] is Neutrophil. Nature of the assay: Formation of fMLP-induced superoxide in Sprague-Dawley rat neutrophil at 3 uM per 10^6 cells after 30 min. It counts as functional. An outline of the steps: as §2
Assay [9] concerns Neutrophil. Nature of the assay: Inhibition of fMLP-induced superoxide formation in Sprague-Dawley rat neutrophil. The assay is classed as functional, cell-based. An outline of the steps: as §2
Assay [10] relates to Neutrophil. Nature of the assay: Formation of PMA-induced superoxide in Sprague-Dawley rat neutrophil at 3 uM per 10^6 cells after 30 min. The assay is classed as functional. An outline of the steps: as §1
Assay [11] relates to Neutrophil. The assay is described as follows: Inhibition of PMA-induced superoxide formation in Sprague-Dawley rat neutrophil at 10 uM. It counts as functional. An outline of the steps: as §1
Assay [12] deals with Neutrophil. Nature of the assay: Inhibition of PMA-induced superoxide formation in Sprague-Dawley rat neutrophil at 3 uM. It counts as functional. In a few lines:
as §1

The subject of assay [13] is Neutrophil. Nature of the assay: Inhibition of PMA-induced superoxide formation in Sprague-Dawley rat neutrophil at 1 uM. It counts as functional. An outline of the steps: as §1
Assay [14] concerns Neutrophil. The assay is described as follows: Formation of fMLP-induced superoxide in Sprague-Dawley rat neutrophil at 30 uM per 10^6 cells after 30 min. The assay is classed as functional. In a few lines:
as §2

The subject of assay [15] is Neutrophil. Nature of the assay: Inhibition of fMLP-induced superoxide formation in Sprague-Dawley rat neutrophil at 30 uM. It counts as functional. In a few lines: as §2
Assay [16] has as its system Neutrophil. Nature of the assay: Increase in cAMP level in Sprague-Dawley rat neutrophil. It counts as functional, cell-based. In a few lines:
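Neutrophils were treated for 10 min with the indicated concentrations, with DMSO giving the basal level. Cellular cAMP was measured by enzyme immunoassay kit. Values are means SD of three experiments.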
A general note: Changes in cAMP serve as a functional read-out for many G protein-coupled receptors.

For assay [17], the system named is Neutrophil. The assay is described as follows: Formation of fMLP-induced superoxide in Sprague-Dawley rat neutrophil at 1 uM per 10^6 cells after 30 min. It counts as functional. In a few lines: as §2
For assay [18], the system named is Neutrophil. The assay is described as follows: Inhibition of fMLP-induced superoxide formation in Sprague-Dawley rat neutrophil at 1 uM. The assay is classed as functional. An outline of the steps:
as §2

The subject of assay [19] is Neutrophil. Nature of the assay: Formation of PMA-induced superoxide in Sprague-Dawley rat neutrophil at 10 uM per 10^6 cells after 30 min. It counts as functional. In a few lines:
as §1

Assay [20] concerns Neutrophil. The assay is described as follows: Formation of PMA-induced superoxide in Sprague-Dawley rat neutrophil at 30 uM per 10^6 cells after 30 min. The assay is classed as functional. An outline of the steps: as §1
The subject of assay [21] is Neutrophil. The assay is described as follows: Inhibition of PMA-induced superoxide formation in Sprague-Dawley rat neutrophil at 30 uM. It counts as functional. An outline of the steps: as §1

In the case of `CN1CCN(CCCN2c3ccccc3Sc3ccc(C(F)(F)F)cc32)CC1` [TRIFLUOPERAZINE], the Activity worked out at 5.48 nmol with Neutrophil [1]; 2.1 nmol in the assay on Neutrophil [4]; 0.54 nmol in the assay on Neutrophil [7]; 2.8 nmol in the assay with Neutrophil [8]; 3.4 nmol with Neutrophil [10]. In addition, the values for the inhibition at 3 µM in the assay with Neutrophil [2] and in the assay on Neutrophil [12] were 1.7% and 55.4%, respectively. The inhibition at 10 µM in the assay on Neutrophil [3] amounted to 79.5%; in the assay with Neutrophil [11], 83.3%. For the same compound, the inhibition at 5 µM in the assay on Neutrophil [5] turned out to be 24.2%. Also, the IC50 with Neutrophil [6] stood at 2700 nM; with Neutrophil [9], 6.6 µM. In addition, in the assay with Neutrophil [13], the inhibition at 1 µM was determined as 27.6%.

Turning to `O=Cc1ccccc1OCc1ccccc1`, the inhibition at 3 µM in the assay on Neutrophil [2] turned out to be 36.1%. For the same compound, the inhibition at 10 µM in the assay on Neutrophil [3] came to 40.6%. Also, the Activity with Neutrophil [14] was 0.62 nmol; in the assay with Neutrophil [7], 0.86 nmol; with Neutrophil [8] it was 1.01 nmol; in the assay with Neutrophil [16], “Dose-dependent effect”. Further, the inhibition at 30 µM in the assay with Neutrophil [15] worked out at 60.8%. This compound came in with an IC50 in the assay with Neutrophil [9] of 15.6 µM.

Turning to `O=C/C=C/c1ccccc1OCc1ccc(Cl)c(Cl)c1`, the inhibition at 3 µM in the assay on Neutrophil [2] is 29.4%. The inhibition at 10 µM in the assay with Neutrophil [3] came out at 79.8%; in the assay on Neutrophil [11] it was 1.9%. Moreover, the Activity was 2.56 nmol in the assay with Neutrophil [17]; 0.6 nmol in the assay with Neutrophil [7]; 2.03 nmol with Neutrophil [8]; 7.77 nmol in the assay on Neutrophil [19]; 11.4 nmol in the assay with Neutrophil [20]. Further, the inhibition at 1 µM in the assay on Neutrophil [18] worked out at 11.7%. In the assay on Neutrophil [9], the midpoint of inhibition, the IC50, lay at 4.3 µM. In addition, the inhibition at 30 µM with Neutrophil [21] was -51.1%.

A word on the inhibition: it is the change of the read-out against control, counted positive when it falls. The term IC50 denotes the point on the concentration scale where inhibition reaches its midpoint. Lower therefore signals greater potency.
